# ChEMBL document CHEMBL3576819, “Design, synthesis, biological evaluation and molecular docking studies of phenylpropanoid derivatives as potent anti-hepatitis B virus agents” (Eur J Med Chem, 2015)
# Legend:
# [1] = test system: Hepatitis B virus; assay: Antiviral activity against Hepatitis B virus infected in human HepG2.2.15 cells assessed as inhibition of HBeAg secretion at 150 uM after 9 days by ELISA; type: functional; details: HepG2 2.2.15, 216 h
# Summary of the method: (§1)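 HepG2.2.15 cells (MEM, 10% FBS, 380 µg/ml G418) seeded at 1×10^5 cells/ml, held 24 h at 37 °C, then treated with various drug concentrations; medium with drug renewed every 3 d for up to 9 d. Culture medium sampled on days 3, 6 and 9, stored at -20 °C, and assayed for secreted antigen. Lamivudine as positive control; IC50 = 50% inhibition of secretion; means of at least two experiments.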
# [2] = test system: Hepatitis B virus; assay: Antiviral activity against Hepatitis B virus infected in human HepG2.2.15 cells assessed as inhibition of HBeAg secretion at 75 uM after 3 days by ELISA; type: functional; details: HepG2 2.2.15, 72 h; summary of the method: as §1
# [3] = test system: Hepatitis B virus; assay: Antiviral activity against Hepatitis B virus infected in human HepG2.2.15 cells assessed as inhibition of HBeAg secretion at 37.5 uM after 9 days by ELISA; type: functional; details: HepG2 2.2.15, 216 h; summary of the method: as §1
# [4] = test system: Hepatitis B virus; assay: Antiviral activity against Hepatitis B virus infected in human HepG2.2.15 cells assessed as inhibition of HBsAg secretion at 300 uM after 9 days by ELISA; type: functional; details: HepG2 2.2.15, 216 h; summary of the method: as §1
# [5] = test system: Hepatitis B virus; assay: Antiviral activity against Hepatitis B virus infected in human HepG2.2.15 cells assessed as inhibition of HBeAg secretion at 75 uM after 6 days by ELISA; type: functional; details: HepG2 2.2.15, 144 h; summary of the method: as §1
# [6] = test system: Hepatitis B virus; assay: Antiviral activity against Hepatitis B virus infected in human HepG2.2.15 cells assessed as inhibition of HBsAg secretion at 37.5 uM after 6 days by ELISA; type: functional; details: HepG2 2.2.15, 144 h; summary of the method: as §1
# [7] = test system: Hepatitis B virus; assay: Antiviral activity against Hepatitis B virus infected in human HepG2.2.15 cells assessed as inhibition of HBsAg secretion by ELISA; type: functional, organism-based; details: HepG2 2.2.15; summary of the method: as §1
# [8] = test system: Hepatitis B virus; assay: Antiviral activity against Hepatitis B virus infected in human HepG2.2.15 cells assessed as inhibition of HBsAg secretion at 150 uM after 9 days by ELISA; type: functional; details: HepG2 2.2.15, 216 h; summary of the method: as §1
# [9] = test system: Hepatitis B virus; assay: Antiviral activity against Hepatitis B virus infected in human HepG2.2.15 cells assessed as inhibition of HBsAg secretion at 75 uM after 3 days by ELISA; type: functional; details: HepG2 2.2.15, 72 h; summary of the method: as §1
# [10] = test system: Hepatitis B virus; assay: Antiviral activity against Hepatitis B virus infected in human HepG2.2.15 cells assessed as inhibition of HBsAg secretion at 75 uM after 9 days by ELISA; type: functional; details: HepG2 2.2.15, 216 h; summary of the method: as §1
# [11] = test system: Hepatitis B virus; assay: Antiviral activity against Hepatitis B virus infected in human HepG2.2.15 cells assessed as inhibition of HBeAg secretion at 75 uM after 9 days by ELISA; type: functional; details: HepG2 2.2.15, 216 h; summary of the method: as §1
# [12] = test system: Hepatitis B virus; assay: Antiviral activity against Hepatitis B virus infected in human HepG2.2.15 cells assessed as inhibition of HBeAg secretion at 300 uM after 9 days by ELISA; type: functional; details: HepG2 2.2.15, 216 h; summary of the method: as §1
# [13] = test system: Hepatitis B virus; assay: Antiviral activity against Hepatitis B virus infected in human HepG2.2.15 cells assessed as inhibition of HBsAg secretion at 300 uM after 6 days by ELISA; type: functional; details: HepG2 2.2.15, 144 h; summary of the method: as §1
# [14] = test system: Hepatitis B virus; assay: Antiviral activity against Hepatitis B virus infected in human HepG2.2.15 cells assessed as inhibition of HBsAg secretion at 37.5 uM after 3 days by ELISA; type: functional; details: HepG2 2.2.15, 72 h; summary of the method: as §1
# [15] = test system: Hepatitis B virus; assay: Antiviral activity against Hepatitis B virus infected in human HepG2.2.15 cells assessed as inhibition of HBeAg secretion at 300 uM after 3 days by ELISA; type: functional; details: HepG2 2.2.15, 72 h; summary of the method: as §1
# [16] = test system: Hepatitis B virus; assay: Antiviral activity against Hepatitis B virus infected in human HepG2.2.15 cells assessed as inhibition of HBeAg secretion at 300 uM after 6 days by ELISA; type: functional; details: HepG2 2.2.15, 144 h; summary of the method: as §1
# [17] = test system: Hepatitis B virus; assay: Antiviral activity against Hepatitis B virus infected in human HepG2.2.15 cells assessed as inhibition of HBsAg secretion at 37.5 uM after 9 days by ELISA; type: functional; details: HepG2 2.2.15, 216 h; summary of the method: as §1
# [18] = test system: Hepatitis B virus; assay: Antiviral activity against Hepatitis B virus infected in human HepG2.2.15 cells assessed as cell survival at 75 uM after 9 days (reference value: 100%); type: functional; details: HepG2 2.2.15, 216 h
# Summary of the method: (§2)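 HepG2.2.15 cells (MEM, 10% FBS, 380 µg/ml G418, 37 °C, 5% CO2) seeded at 1×10^5 cells/ml, cultured 24 h, then exposed to various drug concentrations; drug-containing medium renewed every 3 d. OD read at 450 nm after 9 days; percent cell death calculated; CC50 = concentration killing 50% of cells. Means of at least two experiments.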
# [19] = test system: Hepatitis B virus; assay: Antiviral activity against Hepatitis B virus infected in human HepG2.2.15 cells assessed as cell survival at 37.5 uM after 9 days (reference value: 100%); type: functional; details: HepG2 2.2.15, 216 h; summary of the method: as §2
# [20] = test system: Hepatitis B virus; assay: Antiviral activity against Hepatitis B virus infected in human HepG2.2.15 cells assessed as inhibition of HBeAg secretion at 37.5 uM after 3 days by ELISA; type: functional; details: HepG2 2.2.15, 72 h; summary of the method: as §1
# [21] = test system: Hepatitis B virus; assay: Antiviral activity against Hepatitis B virus infected in human HepG2.2.15 cells assessed as cell survival at 150 uM after 9 days (reference value: 100%); type: functional; details: HepG2 2.2.15, 216 h; summary of the method: as §2
# [22] = test system: Hepatitis B virus; assay: Antiviral activity against Hepatitis B virus infected in human HepG2.2.15 cells assessed as inhibition of HBsAg secretion at 150 uM after 3 days by ELISA; type: functional; details: HepG2 2.2.15, 72 h; summary of the method: as §1
# [23] = test system: Hepatitis B virus; assay: Antiviral activity against Hepatitis B virus infected in human HepG2.2.15 cells assessed as inhibition of HBeAg secretion by ELISA; type: functional, organism-based; details: HepG2 2.2.15; summary of the method: as §1
# [24] = test system: Hepatitis B virus; assay: Antiviral activity against Hepatitis B virus infected in human HepG2.2.15 cells assessed as cell survival at 300 uM after 9 days (reference value: 100%); type: functional; details: HepG2 2.2.15, 216 h; summary of the method: as §2
# [25] = test system: Hepatitis B virus; assay: Antiviral activity against Hepatitis B virus infected in human HepG2.2.15 cells assessed as inhibition of HBeAg secretion at 150 uM after 3 days by ELISA; type: functional; details: HepG2 2.2.15, 72 h; summary of the method: as §1
# [26] = Cytotoxicity against human HepG2.2.15 cells assessed as cell death after 9 days by MTT assay; type: cell-based, HepG2 2.2.15; summary of the method: as §2
# [27] = test system: Hepatitis B virus; assay: Antiviral activity against Hepatitis B virus infected in human HepG2.2.15 cells assessed as inhibition of HBeAg secretion at 150 uM after 6 days by ELISA; type: functional; details: HepG2 2.2.15, 144 h; summary of the method: as §1
# [28] = test system: Hepatitis B virus; assay: Antiviral activity against Hepatitis B virus infected in human HepG2.2.15 cells assessed as inhibition of HBeAg secretion at 37.5 uM after 6 days by ELISA; type: functional; details: HepG2 2.2.15, 144 h; summary of the method: as §1
# [29] = Selectivity index, ratio of CC50 for human HepG2.2.15 cells to IC50 for Hepatitis B virus infected in human HepG2.2.15 cells assessed as inhibition of HBsAg secretion; type: functional
# Summary of the method: (§3)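 Selectivity index computed as CC50/IC50, with CC50 from cell death of HepG2.2.15 cells after 9 days of treatment (OD 450 nm) and IC50 from 50% inhibition of HBeAg or HBsAg secretion in the same cells; medium with drug renewed every 3 d.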
# [30] = test system: Hepatitis B virus; assay: Antiviral activity against Hepatitis B virus infected in human HepG2.2.15 cells assessed as inhibition of HBsAg secretion at 300 uM after 3 days by ELISA; type: functional; details: HepG2 2.2.15, 72 h; summary of the method: as §1
# [31] = Selectivity index, ratio of CC50 for human HepG2.2.15 cells to IC50 for Hepatitis B virus infected in human HepG2.2.15 cells assessed as inhibition of HBeAg secretion; type: functional; summary of the method: as §3
# [32] = test system: Hepatitis B virus; assay: Antiviral activity against Hepatitis B virus infected in human HepG2.2.15 cells assessed as inhibition of HBsAg secretion at 150 uM after 6 days by ELISA; type: functional; details: HepG2 2.2.15, 144 h; summary of the method: as §1
# [33] = test system: Hepatitis B virus; assay: Antiviral activity against Hepatitis B virus infected in human HepG2.2.15 cells assessed as inhibition of HBsAg secretion at 75 uM after 6 days by ELISA; type: functional; details: HepG2 2.2.15, 144 h; summary of the method: as §1
Compound,inhibition at 150 µM [1] [%],inhibition at 75 µM [2] [%],inhibition at 37.5 µM [3] [%],inhibition at 300 µM [4] [%],inhibition at 75 µM [5] [%],inhibition at 37.5 µM [6] [%],IC50 [7] [µM],inhibition at 150 µM [8] [%],inhibition at 75 µM [9] [%],inhibition at 75 µM [10] [%],inhibition at 75 µM [11] [%],inhibition at 300 µM [12] [%],inhibition at 300 µM [13] [%],inhibition at 37.5 µM [14] [%],inhibition at 300 µM [15] [%],inhibition at 300 µM [16] [%],inhibition at 37.5 µM [17] [%],viability at 75 µM [18] [%],viability at 37.5 µM [19] [%],inhibition at 37.5 µM [20] [%],further results
COc1cc(/C=C/C(=O)O/N=C/c2ccco2)cc(OC)c1OC,45.1,13.2,25.4,60.8,25.8,15.2,173,47.1,16.2,36,35.6,58,50.1,8.45,29.2,42.6,15.8,127,133,5.59,viability at 150 µM [21]: 93.2%; inhibition at 150 µM [22]: 23.7%; IC50 [23]: 190 µM; viability at 300 µM [24]: 76.1%; inhibition at 150 µM [25]: 22.6%; CC50 at 216 h [26]: 1050 µM; inhibition at 150 µM [27]: 34.3%; inhibition at 37.5 µM [28]: 17.9%; Ratio CC50/IC50 [29]: 6.06; inhibition at 300 µM [30]: 36.7%; Ratio CC50/IC50 [31]: 5.54; inhibition at 150 µM [32]: 36.4%; inhibition at 75 µM [33]: 28.9%
O=C(/C=C/c1ccc2c(c1)OCO2)O/N=C/c1ccco1,59.1,24.8,30.3,85.4,45.8,31.5,64.6,70.5,31.2,59.5,47,86.7,79.5,22.3,47.2,71,32.4,85.5,94.4,16.9,viability at 150 µM [21]: 73.8%; inhibition at 150 µM [22]: 42.9%; IC50 [23]: 81.8 µM; viability at 300 µM [24]: 43%; inhibition at 150 µM [25]: 35.2%; CC50 at 216 h [26]: 480 µM; inhibition at 150 µM [27]: 56.5%; inhibition at 37.5 µM [28]: 26%; Ratio CC50/IC50 [29]: 7.42; inhibition at 300 µM [30]: 57.9%; Ratio CC50/IC50 [31]: 5.86; inhibition at 150 µM [32]: 70.4%; inhibition at 75 µM [33]: 54.6%
COc1ccc(/C=C/C(=O)O/N=C/c2ccco2)cc1OC,43.7,18.2,27,55,27.9,20.8,191,47.3,33.6,39.4,37.3,56.6,53.8,19.9,41.8,48.8,21.2,120,128,14.1,viability at 150 µM [21]: 114%; inhibition at 150 µM [22]: 39.7%; IC50 [23]: 202 µM; viability at 300 µM [24]: 103%; inhibition at 150 µM [25]: 30.4%; CC50 at 216 h [26]: 624 µM; inhibition at 150 µM [27]: 42%; inhibition at 37.5 µM [28]: 20%; Ratio CC50/IC50 [29]: 3.26; inhibition at 300 µM [30]: 47.2%; Ratio CC50/IC50 [31]: 3.1; inhibition at 150 µM [32]: 44.2%; inhibition at 75 µM [33]: 36.5%
